Laboratory results from ChEMBL document CHEMBL2163189, “Discovery and characterization of an inhibitor of glucosylceramide synthase” (J Med Chem, 2012).

Assays:
[1] = Metabolic stability in mouse liver microsome assessed as compound conversion at 15 uM after 30 mins; assay type: ADME; conditions: liver microsomes, read-out: Drug metabolism
[2] = Plasma concentration in mouse at 100 mg/kg, po after 1 hr; assay type: ADME, organism-based; design: dose 100 mg/kg, route oral
How it was run: (§1)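 Female nude mice (n = 3) given 100 mpk orally. Plasma compound levels measured 1 and 4 h after dosing, reported as mean ± SD.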

[3] = Plasma concentration in mouse at 100 mg/kg, po after 4 hrs; assay type: ADME, organism-based; design: dose 100 mg/kg, route oral; how it was run: as §1
[4] = Drug uptake in C57BL6 mouse muscle at 10 mg/kg, po after 24 hrs; assay type: ADME, organism-based, Muscle tissue; design: dose 10 mg/kg, route oral; conditions: read-out: Drug uptake
How it was run: (§2)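 Male C57BL6 mice, n = 3, given a single oral dose of 10 mpk. Compound levels in tissue or plasma were measured 24 h after the dose. Values are mean ± SD.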

[5] = Clearance in CD rat at 5 mg/kg; assay type: ADME, organism-based; design: dose 5 mg/kg; conditions: in vivo
How it was run: (§3)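 Female CD rats, n = 3, given 5 mpk. The HCl salt in saline served as both the oral and the iv formulation. Values are mean ± SD.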

[6] = Volume of distribution at steady state in CD rat at 5 mg/Kg; assay type: ADME, organism-based; conditions: in vivo, read-out: Vdss; how it was run: as §3
[7] = Half life in CD rat at 5 mg/kg; assay type: ADME, organism-based; design: dose 5 mg/kg; conditions: in vivo; how it was run: as §3
[8] = Tmax in CD rat at 5 mg/kg; assay type: ADME, organism-based; design: dose 5 mg/kg; conditions: in vivo; how it was run: as §3
[9] = Oral bioavailability in CD rat at 5 mg/Kg; assay type: ADME, organism-based; conditions: in vivo; how it was run: as §3
[10] = Drug uptake in C57BL6 mouse liver at 10 mg/kg, po after 24 hrs; assay type: ADME, organism-based; design: dose 10 mg/kg, route oral; conditions: read-out: Drug uptake; how it was run: as §2
[11] = Plasma concentration in C57BL6 mouse at 10 mg/kg, po after 24 hrs; assay type: ADME, organism-based; design: dose 10 mg/kg, route oral; how it was run: as §2
[12] = Drug uptake in C57BL6 mouse Fat at 10 mg/kg, po after 24 hrs; assay type: ADME, organism-based; design: dose 10 mg/kg, route oral; conditions: fat (adipose tissue), read-out: Drug uptake; how it was run: as §2
[13] = AUC ( 0 to t) in CD rat at 5 mg/kg; assay type: ADME, organism-based; design: dose 5 mg/kg; conditions: plasma; how it was run: as §3
[14] = Cmax in CD rat at 5 mg/kg; assay type: ADME, organism-based; design: dose 5 mg/kg; conditions: in vivo; how it was run: as §3

Row | SMILES | metabolised at 0.5 h, 15 µM [1] | further results
1 | NC1CCN(C(=O)[C@H](Cc2ccc(Br)cc2)NC(=O)C2(c3ccc(Cl)cc3Cl)CC2)CC1 | 50% | –
2 | CN1CCN(C(=O)[C@H](Cc2ccc(Cl)cc2Cl)NC(=O)C2(c3ccc(Cl)cc3Cl)CC2)CC1 | 80% | concentration at 1 h [2]: 4200 nM; concentration at 4 h [3]: 5800 nM
3 | CN(C)CCN(C)C(=O)[C@H](Cc1ccc(Br)cc1)NC(=O)C1(c2ccc(Cl)cc2Cl)CC1 | 90% | –
4 | CN1CCN(C(=O)[C@H](Cc2c[nH]c3ccccc23)NC(=O)C2(c3ccc(Cl)cc3Cl)CC2)CC1 | 90% | concentration at 1 h [2]: 900 nM; concentration at 4 h [3]: 700 nM
5 | CN1CCN(C(=O)[C@H](Cc2ccc(Br)cc2)NC(=O)C2(c3ccc(Cl)cc3Cl)CC2)CC1 | 90% | –
6 | Cl.NC1C[C@H]2CC[C@@H](C1)N2C(=O)[C@H](Cc1ccc(Br)cc1)NC(=O)C1(c2ccc(OC(F)(F)F)cc2)CC1 (stereo partly drawn) | – | concentration at 24 h [4]: 1800 nM; clearance [5]: 9.58 mL/min/kg; Vd [6]: 19.3 L/kg; half-life [7]: 25.3 h; Tmax [8]: 8 h; bioavailability [9]: 88.1%; concentration at 24 h [10]: 5900 nM; concentration at 24 h [11]: 500 nM; concentration at 24 h [12]: 800 nM; AUC(0-t) [13]: 5.8 µM·h; Cmax [14]: 300 nM
7 | NC1C[C@H]2CC[C@@H](C1)N2C(=O)[C@H](Cc1ccc(Cl)cc1Cl)NC(=O)C1(c2ccc(Cl)cc2Cl)CC1 (stereo partly drawn) | 20% | –
8 | C[C@H]1CN(C(=O)[C@H](Cc2ccc(Cl)cc2Cl)NC(=O)C2(c3ccc(Cl)cc3Cl)CC2)CCN1 | 40% | –
9 | NC1CCCC(NC(=O)[C@H](Cc2ccc(Cl)cc2Cl)NC(=O)C2(c3ccc(Cl)cc3Cl)CC2)C1 (stereo partly drawn) | 10% | –
10 | NC1C[C@H]2CC[C@@H](C1)N2C(=O)[C@H](Cc1ccc(Cl)cc1Cl)NC(=O)C1(c2ccc(OC(F)(F)F)cc2)CC1 (stereo partly drawn) | 8% | –
11 | O=C([C@H](Cc1ccc(Br)cc1)NC(=O)C1(c2ccc(Cl)cc2Cl)CC1)N1CCC(O)CC1 | 30% | –
12 | NC1C[C@H]2CC[C@@H](C1)N2C(=O)[C@H](Cc1ccc(Br)cc1)NC(=O)C1(c2ccc(OC(F)(F)F)cc2)CC1 (stereo partly drawn) | 7% | –
13 | O=C([C@H](Cc1ccc(Cl)cc1Cl)NC(=O)C1(c2ccc(Cl)cc2Cl)CC1)N1CCNCC1 | 10% | –
14 | NC1C[C@H]2CC[C@@H](C1)N2C(=O)[C@H](Cc1ccc(Br)cc1)NC(=O)C1(c2ccc(Cl)cc2Cl)CC1 (stereo partly drawn) | 20% | –
15 | CN(C)CCN(C)C(=O)[C@H](Cc1ccc(Cl)cc1Cl)NC(=O)C1(c2ccc(Cl)cc2Cl)CC1 | 70% | –
16 | CN1CCN(C(=O)[C@H](COCc2ccccc2)NC(=O)C2(c3ccc(Cl)cc3Cl)CC2)CC1 | 50% | –
17 | C[C@@H]1CN(C(=O)[C@H](Cc2ccc(Cl)cc2Cl)NC(=O)C2(c3ccc(Cl)cc3Cl)CC2)CCN1 | 30% | –
18 | CN1CCN(C(=O)[C@H](Cc2ccc(Cl)cc2)NC(=O)C2(c3ccc(Cl)cc3Cl)CC2)CC1 | 73% | –
19 | CN1CCN(C(=O)[C@H](Cc2ccccc2)NC(=O)C2(c3ccc(Cl)cc3Cl)CC2)CC1 | 80% | –
